ChEMBL document CHEMBL4765319, “Identification of a new series of flavopiridol-like structures as kinase inhibitors with high cytotoxic potency” (Eur J Med Chem, 2020)

Key:
SK-OV-3 = assay: Antiproliferative activity against human SKOV3 cells assessed as reduction in cell viability incubated for 72 hrs by CellTiter-Blue fluorescence assay; settings: SK-OV-3, 72 h
[1] = biological target: T1, CDK2/Cyclin A2 (Homo sapiens) (UniProt P24941+P20248); assay: Inhibition of human CDK2/cyclin A assessed as residual activity at 10 uM in presence of ATP by ADP-glo luminescent assay relative to control; assay type: protein-complex assay
Procedure, shortened: (§1)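 Human kinases assayed by ADP-Glo luminescence with 10 μM ATP, compound at 10 or 1 μM. Activity is expressed as % of maximal activity relative to a DMSO control, mean n = 2.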

[2] = biological target: T1, CDK2/Cyclin A2 (Homo sapiens); assay: Inhibition of human CDK2/cyclin A assessed as residual activity at 1 uM in presence of ATP by ADP-glo luminescent assay relative to control; assay type: protein-complex assay
Procedure, shortened: as §1

[3] = biological target: T2, Cyclin-dependent kinase 5/CDK5 activator 1 (Homo sapiens) (UniProt Q00535+Q15078); assay: Inhibition of human CDK5/p25 assessed as residual activity at 10 uM in presence of ATP by ADP-glo luminescent assay relative to control; assay type: protein-complex assay
T2 sequence (Q00535 whole entry): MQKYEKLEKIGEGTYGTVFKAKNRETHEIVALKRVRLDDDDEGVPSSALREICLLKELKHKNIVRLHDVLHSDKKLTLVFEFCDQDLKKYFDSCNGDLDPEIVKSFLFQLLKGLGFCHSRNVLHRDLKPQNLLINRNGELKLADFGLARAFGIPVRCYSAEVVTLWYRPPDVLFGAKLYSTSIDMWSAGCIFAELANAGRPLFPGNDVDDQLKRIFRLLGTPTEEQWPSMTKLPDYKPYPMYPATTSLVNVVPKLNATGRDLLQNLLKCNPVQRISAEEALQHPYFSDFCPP
T2 sequence (Q15078 99-307 partner limits assumed): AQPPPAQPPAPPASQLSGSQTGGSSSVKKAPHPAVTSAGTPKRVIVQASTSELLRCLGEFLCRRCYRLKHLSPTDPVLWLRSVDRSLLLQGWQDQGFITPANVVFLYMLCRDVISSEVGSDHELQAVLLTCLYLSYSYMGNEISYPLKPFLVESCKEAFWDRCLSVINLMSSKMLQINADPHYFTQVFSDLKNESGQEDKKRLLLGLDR
Procedure, shortened: as §1

[4] = biological target: T2, Cyclin-dependent kinase 5/CDK5 activator 1 (Homo sapiens); assay: Inhibition of human CDK5/p25 assessed as residual activity at 1 uM in presence of ATP by ADP-glo luminescent assay relative to control; assay type: protein-complex assay
Procedure, shortened: as §1

[5] = biological target: T3, CDK9/cyclin T1 (Homo sapiens) (UniProt O60563+P50750); assay: Inhibition of human CDK9/cyclin T assessed as residual activity at 10 uM in presence of ATP by ADP-glo luminescent assay relative to control; assay type: protein-complex assay
Procedure, shortened: as §1

[6] = biological target: T3, CDK9/cyclin T1 (Homo sapiens); assay: Inhibition of human CDK9/cyclin T assessed as residual activity at 1 uM in presence of ATP by ADP-glo luminescent assay relative to control; assay type: protein-complex assay
Procedure, shortened: as §1

[7] = biological target: T4, Glycogen synthase kinase-3 beta (Homo sapiens, UniProt P49841); assay: Inhibition of human GSK3beta assessed as residual activity at 10 uM in presence of ATP by ADP-glo luminescent assay relative to control
Procedure, shortened: as §1
Target sequence in this assay (P49841 whole entry, looked up): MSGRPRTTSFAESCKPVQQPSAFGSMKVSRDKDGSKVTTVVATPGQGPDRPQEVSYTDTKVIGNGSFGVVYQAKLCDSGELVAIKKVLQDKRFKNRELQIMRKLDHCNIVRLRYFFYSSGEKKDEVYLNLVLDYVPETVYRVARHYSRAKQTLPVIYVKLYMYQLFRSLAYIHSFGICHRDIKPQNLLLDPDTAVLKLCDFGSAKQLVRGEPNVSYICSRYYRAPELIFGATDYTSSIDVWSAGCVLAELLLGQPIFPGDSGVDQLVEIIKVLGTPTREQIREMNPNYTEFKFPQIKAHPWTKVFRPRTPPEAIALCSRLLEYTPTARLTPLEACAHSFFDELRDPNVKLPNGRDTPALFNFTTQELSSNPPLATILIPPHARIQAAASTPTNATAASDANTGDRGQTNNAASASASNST

[8] = biological target: T4, Glycogen synthase kinase-3 beta; assay: Inhibition of human GSK3beta assessed as residual activity at 1 uM in presence of ATP by ADP-glo luminescent assay relative to control
Procedure, shortened: as §1
Target sequence in this assay (P49841 whole entry, looked up): as above

Leishmania major [9] = assay: Inhibition of Leishmania major CK1 assessed as residual activity at 10 uM in presence of ATP by ADP-glo luminescent assay relative to control
Leishmania major [10] = assay: Inhibition of Leishmania major CK1 assessed as residual activity at 1 uM in presence of ATP by ADP-glo luminescent assay relative to control
Plasmodium falciparum [11] = assay: Inhibition of Plasmodium falciparum GSK3 assessed as residual activity at 10 uM in presence of ATP by ADP-glo luminescent assay relative to control
Procedure, shortened: (§2)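 Recombinant P. falciparum GSK3, bacterially expressed, in buffer A (10 mM MgCl2, 1 mM EGTA, 1 mM DTT, 25 mM Tris-HCl pH 7.5, 50 μg/ml heparin). Substrate 0.010 μg/μl GS-1 peptide, 10 μM ATP, ADP-Glo luminescence. Compound at 10 or 1 μM; % residual activity vs DMSO control, mean n = 2.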

Plasmodium falciparum [12] = assay: Inhibition of Plasmodium falciparum GSK3 assessed as residual activity at 1 uM in presence of ATP by ADP-glo luminescent assay relative to control
Procedure, shortened: as §2

Sus scrofa [13] = species: Sus scrofa; assay: Inhibition of porcine CK1delta/epsilon assessed as residual activity at 10 uM in presence of ATP by ADP-glo luminescent assay relative to control
Sus scrofa [14] = species: Sus scrofa; assay: Inhibition of porcine CK1delta/epsilon assessed as residual activity at 1 uM in presence of ATP by ADP-glo luminescent assay relative to control
Sus scrofa [15] = species: Sus scrofa; assay: Inhibition of porcine GSK3alpha/beta assessed as residual activity at 10 uM in presence of ATP by ADP-glo luminescent assay relative to control
Procedure, shortened: (§3)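 Porcine brain GSK3α/β, native and affinity-purified. Assayed by ADP-Glo luminescence with 10 μM ATP and 0.010 μg/μl GS-1 peptide substrate. Buffer A: 10 mM MgCl2, 1 mM EGTA, 1 mM DTT, 25 mM Tris-HCl pH 7.5, 50 μg/ml heparin. Compound tested at 10 or 1 μM. Result is % of maximal activity versus DMSO control, mean of n = 2.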

Sus scrofa [16] = species: Sus scrofa; assay: Inhibition of porcine GSK3alpha/beta assessed as residual activity at 1 uM in presence of ATP by ADP-glo luminescent assay relative to control
Procedure, shortened: as §3

CDK2/Cyclin A2 = CDK2/Cyclin A2 (Homo sapiens, UniProt P24941); assay: Inhibition of human CDK2/cyclin A in presence of ATP by ADP-glo luminescent assay; assay type: protein-complex assay
Procedure, shortened: (§4)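 Human kinases tested over roughly 0.0003–10 μM by ADP-Glo luminescence with 10 μM ATP, in duplicate. IC50 is taken from dose-response curves.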

[17] = biological target: Cyclin-dependent kinase 5/CDK5 activator 1 (Homo sapiens, UniProt Q00535); assay: Inhibition of human CDK5/p25 in presence of ATP by ADP-glo luminescent assay; assay type: protein-complex assay
Cyclin-dependent kinase 5/CDK5 activator 1, sequence (Q00535 whole entry): as the sequence (Q00535 whole entry) above
Cyclin-dependent kinase 5/CDK5 activator 1, sequence (Q15078 whole entry, further chain): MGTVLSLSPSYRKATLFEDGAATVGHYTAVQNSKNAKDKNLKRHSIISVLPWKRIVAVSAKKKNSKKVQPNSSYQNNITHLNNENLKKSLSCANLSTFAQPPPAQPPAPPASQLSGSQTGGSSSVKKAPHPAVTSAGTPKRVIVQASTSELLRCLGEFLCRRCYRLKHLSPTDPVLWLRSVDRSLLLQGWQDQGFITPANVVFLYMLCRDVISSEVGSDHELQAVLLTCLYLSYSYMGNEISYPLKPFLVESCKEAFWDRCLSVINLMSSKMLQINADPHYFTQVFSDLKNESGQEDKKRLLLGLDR
Procedure, shortened: as §4

CDK9/cyclin T1 = CDK9/cyclin T1 (Homo sapiens, UniProt P50750); assay: Inhibition of human CDK9/cyclin T in presence of ATP by ADP-glo luminescent assay; assay type: protein-complex assay
CDK9/cyclin T1, sequence (O60563 whole entry): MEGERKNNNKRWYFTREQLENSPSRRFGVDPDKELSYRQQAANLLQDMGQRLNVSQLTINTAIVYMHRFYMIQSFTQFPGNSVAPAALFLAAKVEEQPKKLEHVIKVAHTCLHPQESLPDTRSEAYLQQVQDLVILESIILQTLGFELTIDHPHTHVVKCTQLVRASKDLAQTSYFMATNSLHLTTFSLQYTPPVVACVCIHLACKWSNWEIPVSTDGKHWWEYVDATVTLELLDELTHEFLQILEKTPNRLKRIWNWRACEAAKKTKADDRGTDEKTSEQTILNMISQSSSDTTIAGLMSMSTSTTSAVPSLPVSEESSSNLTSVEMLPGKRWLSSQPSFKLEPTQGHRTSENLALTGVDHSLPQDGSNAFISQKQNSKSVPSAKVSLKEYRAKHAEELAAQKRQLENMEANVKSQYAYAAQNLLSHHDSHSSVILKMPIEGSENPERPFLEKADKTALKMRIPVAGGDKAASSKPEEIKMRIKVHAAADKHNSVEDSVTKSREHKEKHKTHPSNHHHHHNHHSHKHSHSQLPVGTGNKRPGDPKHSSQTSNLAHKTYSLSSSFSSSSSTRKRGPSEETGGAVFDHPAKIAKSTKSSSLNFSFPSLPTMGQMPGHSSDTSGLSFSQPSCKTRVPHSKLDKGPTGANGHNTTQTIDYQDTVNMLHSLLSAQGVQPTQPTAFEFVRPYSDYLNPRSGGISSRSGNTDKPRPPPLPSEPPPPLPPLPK
CDK9/cyclin T1, sequence (P50750 whole entry): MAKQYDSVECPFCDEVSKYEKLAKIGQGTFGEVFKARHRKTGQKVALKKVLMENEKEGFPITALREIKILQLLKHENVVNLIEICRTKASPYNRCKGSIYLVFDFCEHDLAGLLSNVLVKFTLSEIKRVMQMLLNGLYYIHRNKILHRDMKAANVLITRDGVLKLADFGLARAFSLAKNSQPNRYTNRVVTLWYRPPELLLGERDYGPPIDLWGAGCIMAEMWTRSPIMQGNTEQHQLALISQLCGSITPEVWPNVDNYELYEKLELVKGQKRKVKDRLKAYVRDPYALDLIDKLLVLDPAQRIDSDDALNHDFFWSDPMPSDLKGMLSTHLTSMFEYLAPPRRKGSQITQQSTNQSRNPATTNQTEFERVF
Procedure, shortened: as §4

[18] = biological target: T4, Glycogen synthase kinase-3 beta; assay: Inhibition of human GSK3beta in presence of ATP by ADP-glo luminescent assay
Procedure, shortened: as §4
Target sequence in this assay (P49841 whole entry): as the sequence (P49841 whole entry, looked up) above

PC-3 = assay: Antiproliferative activity against human PC-3 cells assessed as reduction in cell viability incubated for 72 hrs by CellTiter-Blue fluorescence assay; settings: PC-3, 72 h
NCI-N87 = assay: Antiproliferative activity against human NCI-N87 cells assessed as reduction in cell viability incubated for 72 hrs by CellTiter-Blue fluorescence assay; settings: NCI-N87, 72 h
SK-BR-3 = assay: Antiproliferative activity against human SK-BR-3 cells assessed as reduction in cell viability incubated for 72 hrs by CellTiter-Blue fluorescence assay; settings: SK-BR-3, 72 h
HCT-116 = assay: Antiproliferative activity against human HCT-116 cells assessed as reduction in cell viability incubated for 72 hrs by CellTiter-Blue fluorescence assay; settings: HCT-116, 72 h
MIA PaCa-2 = assay: Antiproliferative activity against human MIA PaCa-2 cells assessed as reduction in cell viability incubated for 72 hrs by CellTiter-Blue fluorescence assay; settings: MIA PaCa-2, 72 h
K562 = assay: Antiproliferative activity against human K562 cells assessed as reduction in cell viability incubated for 72 hrs by CellTiter-Blue resazurin fluorescence assay; settings: K562, 72 h

`CC(=O)OC[C@@H]1O[C@@H](Sc2ccc(-c3cc(=O)c4c(O)cc(O)c(C5=CCN(C)CC5)c4o3)cc2)[C@@H](OC(C)=O)[C@H](OC(C)=O)[C@H]1OC(C)=O` showed an IC50 (SK-OV-3) of over 10000 nM.
`CN1CC=C(c2c(O)cc(O)c3c(=O)cc(-c4ccc(Sc5nc6ccccc6[nH]5)cc4)oc23)CC1` was tested, and the Activity [1] was 5%, the Activity [2] was 35% and the Activity [3] was 4%. It also gave an Activity [4] of 14%, an Activity [5] of 10% and an Activity [6] of 8%. It also gave an Activity [7] of -8%, an Activity [8] of 6% and an Activity (Leishmania major [9]) of 40%. It also gave an Activity (Leishmania major [10]) of 99%, an Activity (Plasmodium falciparum [11]) of 54% and an Activity (Plasmodium falciparum [12]) of 85%. For the same compound, the Activity (Sus scrofa [13]) was 69%, the Activity (Sus scrofa [14]) was 91% and the Activity (Sus scrofa [15]) was 11%. For the same compound, the Activity (Sus scrofa [16]) was 36%, the IC50 (CDK2/Cyclin A2) was 162 nM and the IC50 [17] was 121 nM. The IC50 (CDK9/cyclin T1) was 8 nM, the IC50 [18] was 117 nM and the IC50 (PC-3) was 742 nM. It also gave an IC50 (SK-OV-3) of 595 nM, an IC50 (NCI-N87) of 183 nM and an IC50 (SK-BR-3) of 254 nM. It also gave an IC50 (HCT-116) of 293 nM, an IC50 (MIA PaCa-2) of 852 nM and an IC50 (K562) of 194 nM.
Compound `CN1CC=C(c2c(O)cc(O)c3c(=O)cc(-c4ccc(S[C@@H]5O[C@@H](CO)C(O)C(O)[C@@H]5O)cc4)oc23)CC1` (single isomer, unassigned) has an IC50 (SK-OV-3) of over 10000 nM.
`CC(=O)N[C@H](CSc1ccc(-c2cc(=O)c3c(O)cc(O)c(C4=CCN(C)CC4)c3o2)cc1)C(=O)O` was tested, and the IC50 (SK-OV-3) was over 10000 nM.
`COC(=O)[C@@H](CSc1ccc(-c2cc(=O)c3c(O)cc(O)c(C4=CCN(C)CC4)c3o2)cc1)NC(=O)OC(C)(C)C` gave an IC50 (SK-OV-3) of 7790 nM.
Work on `CN1CC=C(c2c(O)cc(O)c3c(=O)cc(-c4ccc(Nc5ccccc5)cc4)oc23)CC1` yielded an IC50 (SK-OV-3) of 1200 nM.
`CN1CC=C(c2c(O)cc(O)c3c(=O)cc(-c4ccc(Sc5ncccn5)cc4)oc23)CC1` gave an IC50 (SK-OV-3) of over 10000 nM.
With `CN1CC=C(c2c(O)cc(O)c3c(=O)cc(-c4ccc(Sc5nc6ccccc6[nH]5)cc4Cl)oc23)CC1` the Activity [1] was 22%, the Activity [2] was 46% and the Activity [3] was 14%. For the same compound, the Activity [4] was 42%, the Activity [5] was 3% and the Activity [6] was 2%. The Activity [7] was 4%, the Activity [8] was 14% and the Activity (Leishmania major [9]) was 35%. It also gave an Activity (Leishmania major [10]) of 81%, an Activity (Plasmodium falciparum [11]) of 64% and an Activity (Plasmodium falciparum [12]) of over 100%. The Activity (Sus scrofa [13]) was 48%, the Activity (Sus scrofa [14]) was 86% and the Activity (Sus scrofa [15]) was 4%. For the same compound, the Activity (Sus scrofa [16]) was 43%, the IC50 (CDK2/Cyclin A2) was 1560 nM and the IC50 [17] was 550 nM. It also gave an IC50 (CDK9/cyclin T1) of 15 nM, an IC50 [18] of 216 nM and an IC50 (PC-3) of 326 nM. It also gave an IC50 (SK-OV-3) of 333 nM, an IC50 (NCI-N87) of 12 nM and an IC50 (SK-BR-3) of 66.6 nM. For the same compound, the IC50 (HCT-116) was 170 nM, the IC50 (MIA PaCa-2) was 361 nM and the IC50 (K562) was 36 nM.
`CC(=O)OC[C@@H]1O[C@@H](Sc2ccc(-c3cc(=O)c4c(O)cc(O)c(C5=CCN(C)CC5)c4o3)c(Cl)c2)[C@@H](OC(C)=O)C(OC(C)=O)C1OC(C)=O` (single isomer, unassigned) showed an IC50 (SK-OV-3) of 2330 nM.
In the case of `CN1CC=C(c2c(O)cc(O)c3c(=O)cc(-c4ccc(SCCC(=O)NO)cc4)oc23)CC1`, the IC50 (SK-OV-3) is reported as over 10000 nM.
`CN1CC[C@H](c2c(O)cc(O)c3c(=O)cc(-c4ccccc4Cl)oc23)[C@H](O)C1` [ALVOCIDIB] gave an Activity [1] of 11%, an Activity [2] of 26% and an Activity [3] of 13%. The Activity [4] was 36%, the Activity [5] was 1% and the Activity [6] was 5%. It also gave an Activity [7] of 10%, an Activity [8] of 50% and an Activity (Leishmania major [9]) of 61%. It also gave an Activity (Leishmania major [10]) of over 100%, an Activity (Plasmodium falciparum [11]) of 70% and an Activity (Plasmodium falciparum [12]) of over 100%. It also gave an Activity (Sus scrofa [13]) of 78%, an Activity (Sus scrofa [14]) of over 100% and an Activity (Sus scrofa [15]) of 16%. The Activity (Sus scrofa [16]) was 70%, the IC50 (SK-OV-3) was 220 nM and the IC50 (NCI-N87) was 111 nM. For the same compound, the IC50 (SK-BR-3) was 75 nM, the IC50 (MIA PaCa-2) was 320 nM and the IC50 (K562) was 125 nM.
